# Shown are actives, neighbours in structure and some others; about 3.7% of the full set was active somewhere.
# KCNQ1 pot: potentiators or activators of KCNQ1 channel, primary screen, cell-based, thallium flux, high-throughput; Potassium voltage-gated channel subfamily KQT member 1 (Homo sapiens), P51787; CHO-K1 KCNQ1, thallium flux FluxOR fluorescence; stronger effect = higher value; B-score at 10 µM; 310,000 compounds, 0.35% hits;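 active = fluorescence ratio B-score, a plate-corrected score, at least three library SD, with initial intensity B-score within 5 SD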
# Target sequence (P51787 whole entry, looked up): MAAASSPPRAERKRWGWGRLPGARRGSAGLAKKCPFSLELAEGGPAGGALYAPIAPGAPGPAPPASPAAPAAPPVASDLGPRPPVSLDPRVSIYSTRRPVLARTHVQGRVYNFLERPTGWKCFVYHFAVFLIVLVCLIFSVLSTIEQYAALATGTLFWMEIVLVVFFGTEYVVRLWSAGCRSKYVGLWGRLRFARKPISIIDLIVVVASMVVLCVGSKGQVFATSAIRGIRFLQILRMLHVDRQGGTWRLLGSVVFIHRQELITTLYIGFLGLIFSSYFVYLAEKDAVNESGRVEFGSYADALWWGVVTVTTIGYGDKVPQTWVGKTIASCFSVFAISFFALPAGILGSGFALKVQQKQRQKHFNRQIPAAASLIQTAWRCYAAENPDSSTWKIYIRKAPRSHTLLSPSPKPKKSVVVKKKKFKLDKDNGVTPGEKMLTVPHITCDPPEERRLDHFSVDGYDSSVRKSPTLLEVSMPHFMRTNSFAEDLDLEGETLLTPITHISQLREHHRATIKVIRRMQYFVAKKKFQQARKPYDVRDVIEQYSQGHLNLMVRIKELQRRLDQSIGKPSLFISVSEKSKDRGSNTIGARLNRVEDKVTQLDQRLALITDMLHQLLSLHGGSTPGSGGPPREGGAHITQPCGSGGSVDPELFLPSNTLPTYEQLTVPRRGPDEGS
#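 assay system = KCNQ1-transfected CHO-K1 cells | medium = assay buffer with matched DMSO | probe or stimulus = depolarizing K+/Tl+ stimulus, K2SO4 and Tl2SO4 each 12.5 mM in 5x stock | dosing = single dose | incubation = dye 90 min, compound 20 min, room temperature | detection = kinetic FluxOR fluorescence, 10 s baseline plus 110 s post-stimulus | evaluation = ratio B score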
# Kir21 block: inhibitors of mouse Kir2.1 inward-rectifier potassium channel. B-score at 10 µM. HEK293-Kir2.1, FluxOR thallium flux fluorescence; stronger effect = lower value. AID 1672, 2009. 310,000 compounds, 0.85% hits. Inward rectifier potassium channel 2 (Mus musculus), P35561;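 active = fluorescence ratio B-score at or below minus 3 SD of library scores, with starting-brightness B-score within 2 SD, cut at about -4.2 in these data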;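 note: channel flux triggered by added potassium and thallium sulfate stimulus; B-score of peak minus minimum fluorescence over baseline after thallium stimulus; more negative B-score means stronger Kir2.1 block with less thallium influx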
# KCNK9 block: KCNK9 potassium channel inhibitors, primary screen, HEK293 cells, thallium flux; 310,000 compounds, 1.2% hits; FluxOR thallium flux fluorescence; stronger effect = lower value; Potassium channel subfamily K member 9 (Homo sapiens), Q9NPC2; B-score at 10 µM;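 active = ratio B-score over 3 SD below the library mean, with starting fluorescence within 5 SD of its mean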;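 note: negative B-score means less thallium flux so channel inhibition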
# hERG protect: hERG rescue from dofetilide block, primary screen, cell-based, CHO-hERG, FluxOR thallium flux, dofetilide IC70 | Voltage-gated inwardly rectifying potassium channel KCNH2 (Homo sapiens), Q12809 | dofetilide IC70 present | activation (rescue from dofetilide block), less the hit threshold, % at 10 µM | 310,000 compounds, 0.51% hits | AID 1511, 2009;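 active = activation above the mean of controls blocked by dofetilide plus 5 SD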;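 note: thallium influx through hERG after potassium depolarization seen as dye fluorescence rise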
# KCNQ1 inh: inhibitors of human KCNQ1 channel, primary screen, cell-based, thallium flux, high-throughput | Potassium voltage-gated channel subfamily KQT member 1 (Homo sapiens), P51787 | CHO-K1 KCNQ1, FluxOR thallium flux fluorescence; stronger effect = higher value | B-score at 10 µM | 310,000 compounds, 1.3% hits;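 active = compounds whose thallium flux B-score, printed positive for inhibition, exceeds three library SD while starting fluorescence stays within three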;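 note: channel opened by potassium depolarization with thallium stimulus after 20 min compound exposure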
# KCNK3 inh: human KCNK3 channel inhibitors, primary screen, CHO cells, FluxOR thallium flux, B-score; Potassium channel subfamily K member 3 (Homo sapiens), O14649; FluxOR fluorescence; stronger effect = lower value; B-score at 10 µM; 340,000 compounds, 0.84% hits;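 active = B-score under library mean minus 4 SD, starting fluorescence ratio at most library mean plus 5 SD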;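 note: more negative B-score means stronger inhibition of thallium flux through KCNK3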
# KCNK9 block conf: KCNK9 potassium channel inhibitors, confirmation, HEK293 cells, thallium flux, duplicate. shares compounds with KCNK9 block. FluxOR thallium flux fluorescence. inhibition, % at 10 µM. 4,900 compounds, 43% hits. AID 492992, 2010;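 active = thallium signal inhibited by more than 5 SD of the compound-free buffer control wells, on both duplicate plates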
# Kir2-1 spec: mouse Kir2.1 channel inhibition, confirmation, selectivity assay for KCNK9 modulator project, cell-based, HEK293, thallium flux; shares compounds with KCNK9 block; Kir2.1 cells, FluxOR thallium flux fluorescence; inhibition, % at 10 µM; 4,900 compounds, 4% hits;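 active = thallium signal drop more than 5 SD beyond the mean of the no-compound control wells, seen in both duplicate plates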;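 note: signal is fluorescence rise after thallium addition divided by baseline fluorescence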
# KCNK9 uninduced: thallium flux in non-induced HEK293 cells, confirmation, counter-screen for KCNK9 inhibitor project, cell-based, second counter screen, non-induced KCNK9-HEK293; FluxOR thallium flux; inhibition, % at 10 µM; 4,900 compounds, 40% hits; shares compounds with KCNK9 block;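 active = thallium signal drop beyond 5 SD of the untreated control mean, on both duplicate plates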
# Hits are given with their value; . = inactive; / = not tested or not shown.
SMILES,KCNQ1 pot,Kir21 block,KCNK9 block,hERG protect,KCNQ1 inh,KCNK3 inh,KCNK9 block conf,Kir2-1 spec,KCNK9 uninduced
O=C(Nc1nccs1)c1c(O)c2c(n(Cc3ccco3)c1=O)CCCC2,.,.,-8.19,.,6,.,43.5%,.,35.5%
COP(=O)(OC)C1(Nc2ccc(C)cc2)CCCCC1,.,.,.,.,.,.,/,/,/
COc1ccc(C2SCC(=O)Nc3c2c(C)nn3-c2ccccc2)cc1 (stereo not drawn),.,.,.,.,.,.,/,/,/
Clc1cnc(Oc2ccc(Oc3ncc(Cl)cc3Cl)cc2)c(Cl)c1,.,.,.,.,.,.,.,.,.
CC12CCC(=O)C=C1CCC1C2CCC2(C)C(O)CCC12 (stereo not drawn),/,/,/,/,/,.,/,/,/
CCCCC/C(=N/O)c1c(C)[nH]c2ccccc12,.,.,.,.,.,.,/,/,/
Cc1ccsc1C(=O)C1CCCN(Cc2cccc(-n3cccn3)c2)C1 (stereo not drawn),.,.,.,.,.,.,.,.,.
Clc1ccc(Cn2ccnc2)cn1,.,.,.,.,.,.,/,/,/
Cc1cccc(CN2CCN(c3ccc(Cl)cc3)CC2)c1,.,.,.,.,.,.,.,.,.
Cc1ccc(O)c(C(=O)c2cc(C(=O)NCc3ccccc3)c(=O)n(Cc3ccccc3)c2)c1,.,.,-10,.,.,.,38%,.,46%
C=CCn1c(O)c(C=Nc2ccc(F)cc2)c(=O)[nH]c1=O,.,.,.,.,.,.,/,/,/
O=C(CSC1c2ccccc2-c2ccccc21)N/N=C/c1ccc(C(=O)O)cc1,.,.,.,.,.,.,/,/,/
Cc1cccc(CN2CCCN(Cc3ccc(Cl)cc3)S2(=O)=O)c1,.,.,.,.,.,.,/,/,/
Cc1cc(OCC(=O)NC(Cc2ccc(Cl)cc2)C(=O)O)c2c3c(c(=O)oc2c1)CCCC3 (stereo not drawn),.,.,.,.,.,.,/,/,/
Cc1cc(C)cc(N2C(=O)/C(=C\c3ccc(N4CCN(C)CC4)o3)C(=O)NC2=S)c1,.,.,-9.1,.,10,.,55%,34%,70%
CCCN1CCC[C@@H](c2cccc(O)c2)C1,/,/,/,/,/,.,/,/,/
CC(C)CCNC(=O)c1cc(C(=O)c2cc(F)ccc2O)cn(CCC(C)C)c1=O,.,.,.,.,.,.,/,/,/
Cc1ccc(/C=C2\C(=O)NC(=S)N(c3ccc(F)cc3)C2=O)o1,.,.,.,.,.,.,/,/,/
O=c1cccc2n1C[C@@H]1C[C@@H]2CN(CC(O)c2ccc([N+](=O)[O-])cc2)C1 (stereo partly drawn),.,.,.,.,.,.,/,/,/
O=C(c1ccc(N2CCCCCC2)c([N+](=O)[O-])c1)N1CCC2(CC1)OCCO2,.,.,.,.,.,.,/,/,/
Cc1ccccc1NS(=O)(=O)c1ccc(OCC(=O)N2CCN(C)CC2)cc1,.,.,.,.,.,.,.,.,.
Cc1cc(O)c(CN2CC=C(c3ccccc3)CC2)cc1C(C)C,.,.,.,.,.,.,.,.,.
O=C(CN1CC=C(c2ccccc2)CC1)Nc1cc(Cl)ccc1Cl,.,.,.,.,.,.,.,.,.
COC(=O)C1=C(c2cccc(C#N)c2)C[C@@H]2CC[C@H]1N2C(=O)NC1Cc2ccccc2C1,/,/,/,/,/,.,/,/,/
Nc1ccc(CCN2CCCC2)cc1,.,.,.,.,.,.,/,/,/

# From PubChem BioAssay
